Screening results deposited in PubChem by The Scripps Research Institute Molecular Screening Center.
In the library only some 4.6% were active in any assay of this set; here they are far more common.
OX1R antag-1 = antagonists of human orexin 1 receptor (OX1R) | OX1R-expressing cells, FRET antagonist read-out | inhibition, % at 6.6 µM | hit rate 1.8% among 330,000 | AID 485270, 2010; in the data active means inhibition mostly above about 38%, no sharp cut-off; inactive means mostly below about 40%
TAAR1 antagonist = human TAAR1 antagonists, primary screen, Fluo-8 calcium fluorescence, CHO RD-HGA16 cells. Trace amine-associated receptor 1 (Homo sapiens), Q96RJ0. antagonist. inhibition, % at 3 µM. hit rate 1.5% among 360,000;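 active means inhibition above a per-plate cutoff, the mean inhibition of test compounds on that plate plus 3 SD, cut at about 49% in these data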
Target sequence (Q96RJ0 whole entry, looked up): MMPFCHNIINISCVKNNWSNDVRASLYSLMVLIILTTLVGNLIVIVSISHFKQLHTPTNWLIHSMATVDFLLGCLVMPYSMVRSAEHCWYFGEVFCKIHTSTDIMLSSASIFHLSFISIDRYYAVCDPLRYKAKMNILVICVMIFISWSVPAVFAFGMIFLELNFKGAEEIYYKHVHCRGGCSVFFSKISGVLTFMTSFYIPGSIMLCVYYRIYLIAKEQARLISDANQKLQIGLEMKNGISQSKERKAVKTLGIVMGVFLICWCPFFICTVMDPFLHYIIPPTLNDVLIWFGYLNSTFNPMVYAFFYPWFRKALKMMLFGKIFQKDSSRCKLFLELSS
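System: CHO RD-HGA16 cells bearing hTAAR1. Reagent: EC80 β-phenethylamine stimulus. Schedule: seeding 17-24 h prior, 75-min 37 °C, 30-min RT dye loading. Signal: Fluo-8 intracellular calcium dye fluorescence, real-time kinetic reads. Read-out: % inhibition from peak post-agonist over basal fluorescence ratio. Benchmarks: vehicle wells and EC80 agonist wells. Replicates: n of 1.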
CHO parental Ca = ATP-evoked calcium signal inhibitors, parental CHO, primary screen, counter-screen for OX1R antagonist project, cell-based, fluorescence, Fluo-8 calcium dye; parental CHO-K1, ATP-induced calcium, Fluo-8 fluorescence; inhibition, % at 5.6 µM; hit rate 0.63% among 330,000; AID 463079, 2010;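 active means inhibition above that plate's mean sample inhibition plus 3 SD, cut at about 26% in these data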
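test system = CHO parental line | reagent = ATP stimulus | measured by = intracellular calcium via Fluo-8 no-wash fluorescent dye | control set = ATP and no-ATP DMSO wells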
GPR7 antag = GPR7 receptor antagonists, primary screen, cell-based, fluorescence, single concentration | Neuropeptides B/W receptor type 1 (Homo sapiens), P48145 | GPR7-expressing cells, fluorescence antagonist assay | inhibition, % at 4.4 µM | hit rate 1.1% among 290,000; in the data active means inhibition above about 16%, passing the limit was not always enough;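 further: cells stimulated with the agonist NPW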
OX1R antag-2 = OX1R (HCRTR1) antagonists, primary screen, fluorescence, CHO/OX1R cells, Fluo-8 calcium, orexin A | Orexin/Hypocretin receptor type 1 (Homo sapiens), O43613 | Fluo-8 calcium fluorescence | inhibition, % at 5 µM | hit rate 0.43% among 330,000 | AID 434989, 2010;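 active means inhibition above its plate's threshold, mean inhibition of all tested compounds on the plate plus 3 SD, cut at about 37% in these data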
TAAR1 agonist = human TAAR1 agonists, primary screen, Fluo-8 calcium fluorescence, CHO RD-HGA16 cells; AID 624467, 2012; activation, % at 3 µM; vehicle wells 0%, saturating PEA agonist 100%; Trace amine-associated receptor 1 (Homo sapiens), Q96RJ0; hit rate 0.99% among 360,000;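 active means activation above the mean activation of all test compounds in the run plus 3 SD, cut at about 38% in these data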
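test system = CHO RD-HGA16 cells carrying human TAAR1 plus Gα16 | schedule = 17-24 h seeding, 75 min 37 °C dye, 30 min RT | compound dosing = 3 µM single concentration | control set = DMSO and PEA EC100 | replicates = n 1 | signal = Fluo-8 fluorescence, 5 s baseline then 140 s kinetic read | measure = percent activation vs PEA EC100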
Of the large screens only hits and unclear results are named; the others gave an inactive call.

c1ccc(CSc2nnc3ccc(-c4ccncc4)nn23)cc1	none
Cc1ccccc1NC(=O)c1ccc([N+](=O)[O-])o1	OX1R antag-1 70.0
Cc1ccc(S(=O)(=O)/N=C2\C(=O)c3ccccc3C([O-])=C2n2cc[n+](CCC(C)C)c2)cc1	OX1R antag-1 44 (no result: TAAR1 antagonist, TAAR1 agonist)
COc1ccc(C2CC(c3cccs3)=NN2C(=O)CSc2nncn2C)cc1OC (stereo unspecified)	none
O=C(COC(=O)C1CCN(c2ccc(C(F)(F)F)cn2)CC1)Nc1ncc(Cl)cc1Cl	none (no result: GPR7 antag)
CCOC(=O)c1cccc(N2C(N)=NC(N)=NC2(C)C)c1	GPR7 antag 16
CCOC(=O)c1csc(NC(=O)CSc2nnnn2-c2ccc(OCC)cc2)n1	TAAR1 agonist 39.7 (no result: OX1R antag-1, CHO parental Ca, OX1R antag-2)
O=C(Nc1ccc(F)cc1F)C1CCN(c2ncnc3c2sc2cccc(F)c23)CC1	OX1R antag-1 46.4
O=C(/C=C/c1ccc(Cl)c([N+](=O)[O-])c1)Nc1cccnc1	OX1R antag-1 54.4
Cc1ccc(NC(=O)CSc2nnc3ccc(-c4cccnc4)nn23)cc1	none (no result: GPR7 antag)
O=c1cc(CN2CCC(Cc3ccccc3)CC2)nc2sccn12	none
Cc1c(C(=O)NN)nn(-c2ccc(F)cc2)c(=O)c1C#N	OX1R antag-1 48
O=C(COC(=O)c1cccc([N+](=O)[O-])c1)c1ccc(OCc2ccccc2)cc1	CHO parental Ca 53, OX1R antag-2 53
O=C(NN1C(=O)/C(=C\c2ccc(O)c([N+](=O)[O-])c2)SC1=S)c1ccccc1Cl	OX1R antag-1 63.9
CN(c1ccccc1)S(=O)(=O)c1ccc(Cl)c(C(=O)Nc2ccc(-c3nc4ccccc4[nH]3)cc2)c1	none
Cc1nn(Cc2c(Cl)cccc2Cl)c(C)c1NC(=O)c1cc(C(C)C)on1	CHO parental Ca 91, OX1R antag-2 89
COc1cccc(/C=N/Nc2ccnc(=O)[nH]2)c1O	none
CCOn1c(=O)c[n+]([O-])c2ccccc21	none
Cc1c(NC(=O)CN2C(=O)c3ccccc3C2=O)c(=O)n(-c2ccccc2)n1C	none
COc1ccc(C2CCCCCN2C(=O)C2CCN(S(=O)(=O)c3ccc(C)cc3)CC2)cc1 (stereo unspecified)	none (no result: OX1R antag-1, CHO parental Ca, GPR7 antag, OX1R antag-2)
Cc1ccc(S(=O)(=O)NN=CC=CC=NNS(=O)(=O)c2ccc(C)cc2)cc1	none (no result: OX1R antag-1, CHO parental Ca, GPR7 antag, OX1R antag-2)
Cc1ccc(C)c(N=Nc2ccc(O)c3ncccc23)c1	CHO parental Ca 37
C/C(=N\Nc1nc2ccccc2s1)c1ccc(Br)s1	none
CCCn1c(O)c(N=NC(=O)CNC(=O)c2cccnc2)c2ccccc21	none
COc1cc(C(=O)NCc2cccnc2)ccc1OCC(=O)Nc1cccc(C(F)(F)F)c1	CHO parental Ca 43.0 (no result: GPR7 antag)
CCOC(=O)c1cc2c(=O)n3cccc(C)c3nc2n(CC(C)C)c1=NC(=O)c1ccco1	OX1R antag-1 54
Cc1cccc(OCC(=O)Nc2nc3ccc([N+](=O)[O-])cc3s2)c1	OX1R antag-1 41
Cc1cn([C@H]2C[C@H](O)[C@@H](CCC(=O)NCCc3c[nH]c4ccccc34)O2)c(=O)[nH]c1=O	none (no result: GPR7 antag)
CSc1ccc(Cn2c(C)c(C(=O)NCc3ccccc3C(F)(F)F)sc2=O)cc1	TAAR1 antagonist 51.7 (no result: OX1R antag-1, CHO parental Ca, GPR7 antag, OX1R antag-2)
Cc1cc(NC(=O)c2cc3nc(C4CC4)cc(C(F)(F)F)n3n2)no1	none
O=C(CCc1ccccc1)NC(NC(=S)Nc1ccc(Cl)cc1)C(Cl)(Cl)Cl (stereo unspecified)	CHO parental Ca 40.9
O=C(COC(=O)c1ccccc1Cc1ccccc1)Nc1ccc(SC(F)F)cc1	CHO parental Ca 42.0
COc1ccc(C)cc1NC(=O)COC(=O)c1c(C)nn(-c2ccccc2)c1C	OX1R antag-1 30 (no result: GPR7 antag)
CC1CN(C(=O)CSc2nnc3c(Cl)cc(Cl)cn23)CC(C)O1 (stereo unspecified)	none
O=c1c2ccccc2sn1-c1nccs1	TAAR1 agonist 47 (no result: OX1R antag-1, CHO parental Ca, OX1R antag-2)
O=C(Nc1ccc(-c2nc3ccccc3o2)c(O)c1)c1cc(-n2cnnc2)ccc1Cl	CHO parental Ca 32
